Test results from ChEMBL document CHEMBL1156501, “Ibogaine, a noncompetitive inhibitor of serotonin transport, acts by stabilizing the cytoplasm-facing state of the transporter” (J Biol Chem, 2007).
Activity calls are given as the source filed them. The calls are words filed in the database; no cut-off is given here.

B1: Sodium-dependent serotonin transporter (Rattus norvegicus), P31652 (protein)
chain: METTPLNSQKVLSECKDREDCQENGVLQKGVPTTADRAEPSQISNGYSAVPSTSAGDEASHSIPAATTTLVAEIRQGERETWGKKMDFLLSVIGYAVDLGNIWRFPYICYQNGGGAFLLPYTIMAIFGGIPLFYMELALGQYHRNGCISIWRKICPIFKGIGYAICIIAFYIASYYNTIIAWALYYLISSLTDRLPWTSCTNSWNTGNCTNYFAQDNITWTLHSTSPAEEFYLRHVLQIHQSKGLQDLGTISWQLTLCIVLIFTVIYFSIWKGVKTSGKVVWVTATFPYIVLSVLLVRGATLPGAWRGVVFYLKPNWQKLLETGVWVDAAAQIFFSLGPGFGVLLAFASYNKFNNNCYQDALVTSVVNCMTSFVSGFVIFTVLGYMAEMRNEDVSEVAKDAGPSLLFITYAEAIANMPASTFFAIIFFLMLITLGLDSTFAGLEGVITAVLDEFPHIWAKRREWFVLIVVITCVLGSLLTLTSGGAYVVTLLEEYATGPAVLTVALIEAVAVSWFYGITQFCSDVKEMLGFSPGWFWRICWVAISPLFLLFIICSFLMSPPQLRLFQYNYPHWSIVLGYCIGMSSVICIPTYIIYRLISTPGTLKERIIKSITPETPTEIPCGDIRMNAV

Assays:
Rattus norvegicus [1] = species on record: Rattus norvegicus; test: Inhibition of 2-(aminoethyl)methanethiosulphonate hydrobromide-induced inactivation of rat SERT S277 mutant assessed as drug level causing half maximal protection from inactivation
Outline: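 Membranes from HeLa cells expressing rat SERT S277C were treated with 50 μM MTSEA plus graded cocaine, ibogaine or 5-HT. After washing, residual [125I]β-CIT binding was measured. The drug concentration giving half-maximal protection from or potentiation of inactivation was fitted by nonlinear regression.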

[2] = test system: Sodium-dependent serotonin transporter (Rattus norvegicus), P31652 [S404C]; test: Effect on 2-(aminoethyl)methanethiosulphonate hydrobromide-induced inactivation of rat SERT S404C mutant assessed as increase in rate constant for inactivation
Outline: (§1)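 Membranes from HeLa cells expressing rat SERT cysteine mutants were filter-bound and treated for 10 min with a range of MTSEA concentrations plus 10 μM ibogaine, 5-HT or cocaine. After washing, residual 0.1 nM [125I]β-CIT binding was measured. The MTSEA concentration giving half-maximal inactivation was used to calculate the inactivation rate constant.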

[3] = test system: Sodium-dependent serotonin transporter (Rattus norvegicus), P31652 [T284C]; test: Effect on 2-(aminoethyl)methanethiosulphonate hydrobromide-induced inactivation of rat SERT T284C mutant assessed as increase in rate constant for inactivation; outline: as §1
[4] = test system: Sodium-dependent serotonin transporter (Rattus norvegicus), P31652 [S277C]; test: Effect on 2-(aminoethyl)methanethiosulphonate hydrobromide-induced inactivation of rat SERT S277C mutant assessed as increase in rate constant for inactivation; outline: as §1
Rattus norvegicus [5] = species on record: Rattus norvegicus; test: Effect on 2-(aminoethyl)methanethiosulphonate hydrobromide-induced inactivation of rat SERT X5C mutant
Outline: (§2)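 Membranes from HeLa cells expressing rat SERT X5C or K279C (X5C background) were treated with 2 mM MTSEA plus graded ibogaine. Membranes were washed free of MTSEA and ibogaine, then residual binding was measured with 0.1 nM [125I]β-CIT for 1.5 h at room temperature.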

[6] = test system: Sodium-dependent serotonin transporter (Rattus norvegicus), P31652 [Y107C]; test: Effect on 2-(aminoethyl)methanethiosulphonate hydrobromide-induced inactivation of rat SERT Y107C mutant assessed as increase in rate constant for inactivation; outline: as §1
[7] = test system: Sodium-dependent serotonin transporter (Rattus norvegicus), P31652 [V281C]; test: Effect on 2-(aminoethyl)methanethiosulphonate hydrobromide-induced inactivation of rat SERT V281C mutant assessed as increase in rate constant for inactivation; outline: as §1
[8] = test system: Sodium-dependent serotonin transporter (Rattus norvegicus), P31652 [T276C]; test: Effect on 2-(aminoethyl)methanethiosulphonate hydrobromide-induced inactivation of rat SERT T276C mutant assessed as increase in rate constant for inactivation; outline: as §1
[9] = test system: Sodium-dependent serotonin transporter (Rattus norvegicus), P31652 [K272C]; test: Effect on 2-(aminoethyl)methanethiosulphonate hydrobromide-induced inactivation of rat SERT K272C mutant assessed as increase in rate constant for inactivation; outline: as §1
Rattus norvegicus [10] = species on record: Rattus norvegicus; test: Effect on 2-(aminoethyl)methanethiosulphonate hydrobromide-induced inactivation of rat SERT […] mutant assessed as increase in rate constant for inactivation; outline: as §1
Rattus norvegicus [11] = species on record: Rattus norvegicus; test: Effect on 2-(aminoethyl)methanethiosulphonate hydrobromide-induced inactivation of rat SERT K279 mutant; outline: as §2
[12] = test system: Sodium-dependent serotonin transporter (Rattus norvegicus), P31652 [G273C]; test: Effect on 2-(aminoethyl)methanethiosulphonate hydrobromide-induced inactivation of rat SERT G273C mutant assessed as increase in rate constant for inactivation; outline: as §1
[13] = biological target: T1, Sodium-dependent serotonin transporter (Rattus norvegicus, UniProt P31652); test: Inhibition of [3H]5HT uptake at rat SERT expressed in HeLa cells; format: cell-based
[14] = biological target: T1, Sodium-dependent serotonin transporter; test: Displacement of [125I]beta-CIT from rat SERT expressed in HeLa cells; format: cell-based
[15] = biological target: T2, Sodium-dependent serotonin transporter (Homo sapiens, UniProt P31645)
T2 sequence (P31645 whole entry): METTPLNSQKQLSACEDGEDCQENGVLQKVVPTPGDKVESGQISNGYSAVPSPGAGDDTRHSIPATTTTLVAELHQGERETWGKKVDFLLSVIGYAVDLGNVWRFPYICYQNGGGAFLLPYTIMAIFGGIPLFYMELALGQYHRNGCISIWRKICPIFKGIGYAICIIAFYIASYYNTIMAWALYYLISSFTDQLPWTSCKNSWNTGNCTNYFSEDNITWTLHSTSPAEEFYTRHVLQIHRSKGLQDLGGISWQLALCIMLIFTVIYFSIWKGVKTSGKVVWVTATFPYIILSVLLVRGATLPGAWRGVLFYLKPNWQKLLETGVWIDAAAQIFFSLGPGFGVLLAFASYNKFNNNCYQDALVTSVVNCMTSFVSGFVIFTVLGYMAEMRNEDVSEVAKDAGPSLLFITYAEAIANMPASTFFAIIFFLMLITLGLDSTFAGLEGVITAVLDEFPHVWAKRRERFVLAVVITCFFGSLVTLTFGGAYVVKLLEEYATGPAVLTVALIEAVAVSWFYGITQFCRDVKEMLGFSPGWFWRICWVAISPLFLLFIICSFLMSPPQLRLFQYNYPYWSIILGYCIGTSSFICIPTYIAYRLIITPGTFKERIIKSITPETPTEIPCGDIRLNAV

[16] = biological target: T2, Sodium-dependent serotonin transporter; test: Displacement of [125I]beta-CIT from human SERT in human platelet membrane in presence of 5 uM ibogaine; format: cell membranes
[17] = compound: CC[C@H]1C[C@H]2C[C@H]3c4[nH]c5ccc(OC)cc5c4CCN(C2)[C@@H]13; test: (§3) Inhibition of [3H]5HT transport at rat SERT expressed in pig LLC-PK1 cells at 5 uM; format: cell-based
Outline: (§4)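 LLC-PK1 cells stably expressing rat SERT were grown as monolayers. Uptake of [3H]5-HT at varied concentrations was measured for 5 min with or without 5 μM ibogaine. Nonspecific uptake was defined with 100 μM cocaine. Km and Vmax were fitted, with an Eadie-Hofstee plot also shown.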

[18] = compound: COC(=O)[C@H]1[C@@H](OC(=O)c2ccccc2)C[C@@H]2CC[C@H]1N2C; test: as §3; format: cell-based; outline: as §4

Molecule	Activity (Rattus norvegicus [1]) [µM]	Activity [2]	Activity [3]	Activity [4]	Activity [6]	Activity [7]	Activity [8]	Activity [9]	Activity (Rattus norvegicus [10])	Activity [12]	other results
COC(=O)[C@H]1[C@@H](OC(=O)c2ccccc2)C[C@@H]2CC[C@H]1N2C	0.58										
CC[C@H]1C[C@H]2C[C@H]3c4[nH]c5ccc(OC)cc5c4CCN(C2)[C@@H]13	0.98	Active	Active	Active	Active	Active	Active	Active	Active	Active	Activity (Rattus norvegicus [5]): inactive; Activity (Rattus norvegicus [11]): inactive
NCCc1c[nH]c2ccc(O)cc12	0.68	Active	inactive	Active	Active	Active	Active	Active	Active	Active	
CC[C@H]1C[C@@H]2C[C@H]3c4[nH]c5ccc(OC)cc5c4CCN(C2)[C@@H]13 [IBOGAINE]											IC50 [13]: 6300 nM; IC50 [14]: 2500 nM
COC(=O)[C@H]1[C@@H](c2ccc(I)cc2)C[C@@H]2CC[C@H]1N2C											Kd [15]: 0.88 nM; Kd [16]: 2.82 nM
B1											Km [17]: 0.17 µM; Vmax [17]: 14 pmol/min/mg; Km [18]: 0.2 µM; Vmax [18]: 35.7 pmol/min/mg
